Assay results from different studies.
Protocols differ between the studies behind these lines.
MTNR1B: Melatonin receptor type 1B (MTNR1B, Homo sapiens, UniProt P49286)
GRM7: Metabotropic glutamate receptor 7 (GRM7, Homo sapiens, UniProt Q14831)

Compound	target	assay	conditions	quantity	result
O=C(O)CC[C@@H](O)C(=O)O	Protein phosphatase 3 catalytic subunit alpha (PPP3CA, Homo sapiens, UniProt Q08209)	binding, SPR	–	Kd	~67 µM
COCC(CNC(C)=O)c1cccc2ccc(OC)cc12 (centres unmarked)	MTNR1B	β-arrestin recruitment, agonist	–	EC50	0.00309 µM
CC(=O)c1cc([N+](=O)[O-])c(Sc2cccc(Cl)c2Cl)s1	Cathepsin D (CTSD, Homo sapiens, UniProt P07339)	enzyme activity, inhibitor	–	EC50	> 50 µM
COc1ccc2[nH]cc(CCNC(C)=O)c2c1I	MTNR1B	cAMP, agonist, TR-FRET	–	EC50	0.229 µM
C=C1CC[C@@H]2[C@](C)(CO)[C@H](O)CC[C@@]2(C)[C@@H]1C/C=C1/C(=O)OC[C@H]1O	UDP-glucuronosyltransferase 2B7 (UGT2B7, Homo sapiens, UniProt P16662)	enzyme activity, inhibitor	pH 7.4	Ki	5.7 µM
COc1ccc(-c2nsc(NC(=O)[C@@H]3C[C@H]3C)c2C)cc1	GRM7	calcium signal, agonist	–	EC50	> 16.7 µM
O=C(NCCc1cccc2ccccc12)C1CCC1	MTNR1B	cAMP, agonist, TR-FRET	–	EC50	1.66 µM
COc1ccc2c(c1)C(=O)C1(Cc3ccccc3C1)O2	Peptidyl-prolyl cis-trans isomerase NIMA-interacting 1 (PIN1, Homo sapiens, UniProt Q13526)	enzyme activity, inhibitor	–	Ki	100 µM
Cc1cc2nc3c(=O)[nH]c(=O)nc-3n(C[C@H](O)[C@H](O)[C@H](O)COP(=O)(O)OP(=O)(O)OC[C@H]3O[C@@H](n4cnc5c(N)ncnc54)[C@H](O)[C@@H]3O)c2cc1C	Protein PRRC2C (Homo sapiens, UniProt Q9Y520)	binding	lysate	Kd	23.7 µM
COc1cc(I)c2[nH]cc(CCNC(C)=O)c2c1	MTNR1B	β-arrestin recruitment, agonist	–	EC50	0.0603 µM
Cc1cc(Nc2cc3ncccc3c(N[C@@H]3C[C@H]4CC[C@@H](C3)N4CCC#N)n2)n[nH]1	Death-associated protein kinase 1 (DAPK1, Homo sapiens, UniProt P53355)	binding, competition with immobilised ligand	–	Kd	0.096 µM
CC1(C)[C@@H](O)CC[C@]2(C)[C@H]3C(=O)C=C4[C@@H]5C[C@@](C)(C(=O)O)CC[C@]5(C)CC[C@@]4(C)[C@]3(C)CC[C@@H]12	Peroxiredoxin-1 (PRDX1, Homo sapiens, UniProt Q06830)	binding, SPR	–	Kd	25 µM
COc1ccc(Br)c(CNc2cccnc2)c1	MTNR1B	cell-free assay	–	Ki	0.00692 µM
C[C@H](C(=O)N[C@@H]1COc2ccccc2[C@H]1S(C)(=O)=O)c1ccc(F)cc1	GRM7	cAMP, agonist, luciferase	–	EC50	0.028 µM
